Measurements reported in ChEMBL document CHEMBL1134791, “2- and 3-substituted 1,4-naphthoquinone derivatives as subversive substrates of trypanothione reductase and lipoamide dehydrogenase from Trypanosoma cruzi: synthesis and correlation between redox cycling activities and in vitro cytotoxicity” (J Med Chem, 2001).
pEC50, pIC50: −log10 of the molar value.

Tests used:
[1] = tested on: Trypanosoma brucei; assay: In vitro antiparasitic activity against Trypanosoma brucei was tested by sigmoidal regression analysis; assay type: functional; conditions: read-out: ED50 (the source's name)
Procedure, shortened: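 T. b. brucei S427 bloodstream trypomastigotes at 2 × 10⁵/mL in HMI-18 medium, in triplicate, with a 3-fold dilution series starting at 30 µM. Incubated 3 days at 37 °C in 5% CO₂. Pentamidine served as positive control. Viability read by tetrazolium colorimetric assay on day 3. ED50 by sigmoidal regression.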

[2] = tested on: Trypanosoma cruzi; assay: In vitro antiparasitic activity against Trypanosoma cruzi was tested by sigmoidal regression analysis; assay type: functional; conditions: read-out: ED50 (the source's name)
Procedure, shortened: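 Mouse peritoneal macrophages (female CD1, starch-elicited, harvested 24 h) infected with L. donovani amastigotes (strain MHOM/ET/67/L82, hamster spleen) or T. cruzi Y-strain trypomastigotes (5:1, from MDCK overlay). Infected cells exposed to a 3-fold dilution series in quadruplicate for 5 days (L. donovani) or 3 days (T. cruzi). Giemsa-stained slides scored for % macrophages cleared of amastigotes versus untreated cultures. ED50 by sigmoidal regression.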

[3] = biological target: Trypanothione reductase (Trypanosoma cruzi, UniProt P28593); assay: Inhibitory activity against Trypanosoma cruzi trypanothione disulfide reductase, assay in presence of 57 uM T(S)2.
Trypanothione reductase, sequence (P28593 whole entry): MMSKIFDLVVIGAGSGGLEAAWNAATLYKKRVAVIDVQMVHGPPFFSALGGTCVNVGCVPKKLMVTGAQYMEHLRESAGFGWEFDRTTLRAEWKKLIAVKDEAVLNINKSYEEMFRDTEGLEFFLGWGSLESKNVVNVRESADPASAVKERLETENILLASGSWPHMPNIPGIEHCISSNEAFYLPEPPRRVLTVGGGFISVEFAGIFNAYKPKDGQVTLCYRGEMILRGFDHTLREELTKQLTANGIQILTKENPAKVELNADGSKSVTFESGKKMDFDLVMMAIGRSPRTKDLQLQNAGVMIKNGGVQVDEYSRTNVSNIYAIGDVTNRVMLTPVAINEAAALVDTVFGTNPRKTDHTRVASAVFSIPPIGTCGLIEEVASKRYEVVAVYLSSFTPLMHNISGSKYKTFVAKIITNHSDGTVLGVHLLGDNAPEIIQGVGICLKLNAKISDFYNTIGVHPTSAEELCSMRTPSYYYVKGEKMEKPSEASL
Procedure, shortened: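 Assay contained 250 µM NADPH, 57 µM T(S)₂, inhibitor at 0.3–50 µM and 1% DMSO final. Started with enzyme; NADPH loss followed at 340 nm. IC50 in duplicate.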

CC1=C(CCC(=O)NCCCCNCCCNC(=O)CCC2=C(C)C(=O)c3cccc(O)c3C2=O)C(=O)c2c(O)cccc2C1=O
pEC50 [1]: 4.86 | pEC50 [2]: 4.34 | pIC50 [3]: 5.54

CN1CCN(C(=O)CCC2=C(CCC(=O)N3CCN(C)CC3)C(=O)c3c(O)cccc3C2=O)CC1
pEC50 [1]: 4.65 | pEC50 [2]: < 4.21 | pIC50 [3]: < 4.30

CC1=C(CCCC(=O)O)C(=O)c2ccccc2C1=O
pIC50 [3]: < 4.30

CC1=C(CCNC(=O)OC(C)(C)C)C(=O)c2c(O)cccc2C1=O
pEC50 [1]: 6.22 | pEC50 [2]: 5.46 | pIC50 [3]: < 4.60

CC1=C(NCCCCN)C(=O)c2c(O)cccc2C1=O
pEC50 [1]: < 4.90 | pEC50 [2]: < 4.90 | pIC50 [3]: < 4.24

CC1=C(CCCCCC(=O)NCCCNCCCNC(=O)CCCCCC2=C(C)C(=O)c3ccccc3C2=O)C(=O)c2ccccc2C1=O
pEC50 [1]: < 5.82 | pEC50 [2]: 4.90 | pIC50 [3]: 5.60

CC1=C(CCCC(=O)N2CCN(C)CC2)C(=O)c2ccccc2C1=O
pEC50 [1]: 5.04 | pEC50 [2]: 4.57

CC1=C(CCC(=O)N2CCN(C)CC2)C(=O)c2c(O)cccc2C1=O
pEC50 [1]: 4.28 | pEC50 [2]: < 4.06 | pIC50 [3]: 4.30

CC1=C(CCCCC(=O)O)C(=O)c2c(O)cccc2C1=O
pEC50 [1]: < 5.00 | pEC50 [2]: 4.38 | pIC50 [3]: < 4.30

CN1CCN(C(=O)CCCC2=C(CCCC(=O)N3CCN(C)CC3)C(=O)c3c(O)cccc3C2=O)CC1
pEC50 [1]: 4.50 | pEC50 [2]: < 4.32 | pIC50 [3]: 4.76

O=C(O)CCCC1=C(CCCC(=O)O)C(=O)c2c(O)cccc2C1=O
pEC50 [1]: 4.21 | pEC50 [2]: < 4.06 | pIC50 [3]: < 4.30

CC1=C(CCCCNC(=O)OC(C)(C)C)C(=O)c2ccccc2C1=O
pEC50 [1]: < 5.52 | pEC50 [2]: 4.98 | pIC50 [3]: < 4.60

CC1=C(NCCCN2CCN(CCCN)CC2)C(=O)c2ccccc2C1=O
pEC50 [2]: < 4.90 | pIC50 [3]: 5.22

CC1=C(O)c2ccccc2C(=O)/C1=N\CCCN1CCN(C)CC1
pEC50 [1]: < 4.90 | pEC50 [2]: < 5.21 | pIC50 [3]: < 4.24

CC1=C(CCCCCC(=O)O)C(=O)c2c(O)cccc2C1=O
pEC50 [1]: < 5.48 | pEC50 [2]: 4.49 | pIC50 [3]: < 4.30

CC1=C(CCCCC(=O)NCCCCNCCCNC(=O)CCCCC2=C(C)C(=O)c3cccc(O)c3C2=O)C(=O)c2c(O)cccc2C1=O
pEC50 [1]: < 5.82 | pEC50 [2]: 5.40 | pIC50 [3]: 5.77

CC1=C(NCCCNCCCN)C(=O)c2ccccc2C1=O
pEC50 [1]: < 4.90 | pEC50 [2]: < 4.90 | pIC50 [3]: 4.92

CC1=C(CCC(=O)O)C(=O)c2c(O)cccc2C1=O
pEC50 [1]: < 4.96 | pEC50 [2]: 4.34 | pIC50 [3]: < 4.30

CC1=C(CCC(=O)NCCCNCCCNC(=O)CCC2=C(C)C(=O)c3ccccc3C2=O)C(=O)c2ccccc2C1=O
pEC50 [1]: 5.35 | pEC50 [2]: 4.33 | pIC50 [3]: 5.30

CC1=C(N2CCN(CCCN(C)C)CC2)C(=O)c2ccccc2C1=O
pEC50 [1]: < 4.90 | pEC50 [2]: < 4.90 | pIC50 [3]: < 4.24

CC1=C(CCCC(=O)O)C(=O)c2c(O)cccc2C1=O
pEC50 [1]: 4.11 | pEC50 [2]: < 3.96 | pIC50 [3]: < 4.30

CC1=C(CCCC(=O)NCCCN2CCN(C)CC2)C(=O)c2c(O)cccc2C1=O
pEC50 [1]: 4.64 | pEC50 [2]: 4.30 | pIC50 [3]: 4.49

CC1=C(CCC(=O)NCCCNCCCNC(=O)CCC2=C(C)C(=O)c3cccc(O)c3C2=O)C(=O)c2c(O)cccc2C1=O
pEC50 [1]: 5.77 | pEC50 [2]: 4.89 | pIC50 [3]: 5.72

CC1=C(CCCCC(=O)O)C(=O)c2ccccc2C1=O
pEC50 [1]: < 3.96 | pEC50 [2]: 4.36 | pIC50 [3]: < 4.30

CC1=C(CCCCCC(=O)NCCCCNCCCNC(=O)CCCCCC2=C(C)C(=O)c3cccc(O)c3C2=O)C(=O)c2c(O)cccc2C1=O
pEC50 [1]: 6.52 | pEC50 [2]: 4.61 | pIC50 [3]: 5.80

CC1=C(CCCCC(=O)NCCCNCCCNC(=O)CCCCC2=C(C)C(=O)c3cccc(O)c3C2=O)C(=O)c2c(O)cccc2C1=O
pEC50 [1]: 5.96 | pEC50 [2]: 5.37 | pIC50 [3]: 6.35

CC1=C(CCCCC(=O)NCCCN2CCN(CCCNC(=O)CCCCC3=C(C)C(=O)c4cccc(O)c4C3=O)CC2)C(=O)c2c(O)cccc2C1=O
pEC50 [1]: < 5.89 | pEC50 [2]: 4.76 | pIC50 [3]: 5.60

CC1=C(NCCCC/N=C2/C(=O)c3ccccc3C(O)=C2C)C(=O)c2ccccc2C1=O
pEC50 [1]: < 4.90 | pEC50 [2]: < 4.90 | pIC50 [3]: < 4.24

CC1=C(CCCCC(=O)NCCCCNCCCNC(=O)CCCCC2=C(C)C(=O)c3ccccc3C2=O)C(=O)c2ccccc2C1=O
pEC50 [1]: 5.36 | pEC50 [2]: 5.05 | pIC50 [3]: 5.85

CC1=C(CCCNC(=O)OC(C)(C)C)C(=O)c2c(O)cccc2C1=O
pEC50 [1]: 6.22 | pEC50 [2]: 5.43 | pIC50 [3]: < 4.60

CN1CCN(CCCNC(=O)CCCCC2=C(CCCCC(=O)NCCCN3CCN(C)CC3)C(=O)c3c(O)cccc3C2=O)CC1
pEC50 [1]: < 4.82 | pEC50 [2]: < 4.34 | pIC50 [3]: 5.21

O=C(O)CCCCC1=C(CCCCC(=O)O)C(=O)c2c(O)cccc2C1=O
pEC50 [1]: < 4.10 | pEC50 [2]: 4.10 | pIC50 [3]: < 4.30

CC1=C(CCCC(=O)NCCCCNCCCNC(=O)CCCC2=C(C)C(=O)c3cccc(O)c3C2=O)C(=O)c2c(O)cccc2C1=O
pEC50 [1]: < 5.35 | pEC50 [2]: 4.34 | pIC50 [3]: 5.64

CC1=C(CCC(=O)NCCCCNCCCNC(=O)CCC2=C(C)C(=O)c3ccccc3C2=O)C(=O)c2ccccc2C1=O
pEC50 [1]: 5.31 | pEC50 [2]: 4.89 | pIC50 [3]: 5.57

CC1=C(CCC(=O)N2CCN(C)CC2)C(=O)c2ccccc2C1=O
pEC50 [1]: 5.02 | pEC50 [2]: 4.15 | pIC50 [3]: < 4.30

CC1=C(CCC(=O)O)C(=O)c2ccccc2C1=O
pEC50 [1]: < 4.52 | pEC50 [2]: < 4.52 | pIC50 [3]: < 4.30

CC1=C(CCCC(=O)NCCCN2CCN(CCCNC(=O)CCCC3=C(C)C(=O)c4cccc(O)c4C3=O)CC2)C(=O)c2c(O)cccc2C1=O
pEC50 [1]: 5.47 | pEC50 [2]: 4.55 | pIC50 [3]: 5.64

CN1CCN(CCCNC(=O)CCC2=C(CCC(=O)NCCCN3CCN(C)CC3)C(=O)c3c(O)cccc3C2=O)CC1
pEC50 [1]: 4.67 | pEC50 [2]: < 4.30 | pIC50 [3]: < 4.30

CC1=C(CCCCCC(=O)NCCCN2CCN(CCCNC(=O)CCCCCC3=C(C)C(=O)c4cccc(O)c4C3=O)CC2)C(=O)c2c(O)cccc2C1=O
pEC50 [1]: < 5.89 | pEC50 [2]: 4.94 | pIC50 [3]: 5.80

CC1=C(CCCCC(=O)NCCCN2CCN(CCCNC(=O)CCCCC3=C(C)C(=O)c4ccccc4C3=O)CC2)C(=O)c2ccccc2C1=O
pEC50 [1]: 5.14 | pEC50 [2]: 4.59 | pIC50 [3]: 5.95

O=C(O)CCC1=C(CCC(=O)O)C(=O)c2c(O)cccc2C1=O
pEC50 [1]: 4.23 | pEC50 [2]: < 4.03 | pIC50 [3]: < 4.30

O=C(O)CCCCCC1=C(CCCCCC(=O)O)C(=O)c2ccccc2C1=O
pEC50 [1]: 4.32 | pEC50 [2]: < 4.13 | pIC50 [3]: < 4.30

CC1=C(CCCCCC(=O)NCCCN2CCN(CCCNC(=O)CCCCCC3=C(C)C(=O)c4ccccc4C3=O)CC2)C(=O)c2ccccc2C1=O
pEC50 [1]: 5.24 | pEC50 [2]: 4.96 | pIC50 [3]: 5.51

CN(C)CCCN1CCN(CC2=C(N3CCN(CCCN(C)C)CC3)C(=O)c3ccccc3C2=O)CC1
pEC50 [1]: < 4.90 | pEC50 [2]: < 4.90 | pIC50 [3]: < 4.24

CC1=C(CCCCCC(=O)NCCCCNCCCNC(=O)CCCCCC2=C(C)C(=O)c3ccccc3C2=O)C(=O)c2ccccc2C1=O
pEC50 [1]: 5.59 | pEC50 [2]: 5.40 | pIC50 [3]: 5.77

CC1=C(CCCC(=O)NCCCNCCCNC(=O)CCCC2=C(C)C(=O)c3ccccc3C2=O)C(=O)c2ccccc2C1=O
pEC50 [1]: 4.57 | pEC50 [2]: < 4.31 | pIC50 [3]: 4.96

CC1=C(CCCC(=O)NCCCN2CCN(CCCNC(=O)CCCC3=C(C)C(=O)c4ccccc4C3=O)CC2)C(=O)c2ccccc2C1=O
pEC50 [1]: 4.86 | pEC50 [2]: 4.89 | pIC50 [3]: 5.35
